Test results from paper PMC6468299 (Nucleic Acids Research, 2019).

Molecular target: T1, Pol-γ (exo- mutant) (Homo sapiens, UniProt P54098, D198A/E200A)
T1 sequence (P54098 26-1239 D198A/E200A limits assumed): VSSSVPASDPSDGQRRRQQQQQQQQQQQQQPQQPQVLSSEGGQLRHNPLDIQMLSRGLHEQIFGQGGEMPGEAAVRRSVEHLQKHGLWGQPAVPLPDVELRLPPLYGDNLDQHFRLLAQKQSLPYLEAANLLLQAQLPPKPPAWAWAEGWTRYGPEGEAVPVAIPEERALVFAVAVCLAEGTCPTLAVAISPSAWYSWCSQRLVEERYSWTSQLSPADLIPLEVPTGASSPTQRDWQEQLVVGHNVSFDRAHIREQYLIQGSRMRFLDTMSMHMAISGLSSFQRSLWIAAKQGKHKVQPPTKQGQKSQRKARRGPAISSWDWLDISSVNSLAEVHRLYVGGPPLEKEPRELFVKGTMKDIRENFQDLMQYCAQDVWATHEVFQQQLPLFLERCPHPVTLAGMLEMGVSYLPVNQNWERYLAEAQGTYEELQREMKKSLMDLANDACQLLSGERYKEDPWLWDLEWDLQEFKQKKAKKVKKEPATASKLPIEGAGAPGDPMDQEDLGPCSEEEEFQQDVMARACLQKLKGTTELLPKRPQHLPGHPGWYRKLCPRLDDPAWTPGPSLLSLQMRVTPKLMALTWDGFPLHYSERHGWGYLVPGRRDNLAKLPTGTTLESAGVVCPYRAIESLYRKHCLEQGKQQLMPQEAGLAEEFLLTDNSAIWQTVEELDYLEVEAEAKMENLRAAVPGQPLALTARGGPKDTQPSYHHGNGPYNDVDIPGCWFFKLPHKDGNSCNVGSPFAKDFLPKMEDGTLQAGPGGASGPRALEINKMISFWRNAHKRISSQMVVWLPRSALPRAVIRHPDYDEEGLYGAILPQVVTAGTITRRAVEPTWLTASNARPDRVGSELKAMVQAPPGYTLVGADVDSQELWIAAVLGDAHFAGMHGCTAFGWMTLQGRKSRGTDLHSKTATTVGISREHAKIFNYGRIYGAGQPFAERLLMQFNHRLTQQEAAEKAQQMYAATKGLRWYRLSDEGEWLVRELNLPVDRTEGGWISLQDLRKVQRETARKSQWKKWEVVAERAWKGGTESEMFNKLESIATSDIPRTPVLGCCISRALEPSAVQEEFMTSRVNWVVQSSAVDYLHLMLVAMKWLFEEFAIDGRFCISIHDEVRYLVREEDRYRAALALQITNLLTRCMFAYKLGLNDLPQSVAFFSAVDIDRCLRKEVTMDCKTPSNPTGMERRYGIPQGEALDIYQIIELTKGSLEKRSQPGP
Test: Non-obligate chain termination assay
Format: biochemical
Details: for chain elongation with analog in excess over dTTP: analog 1 μM at 10-fold (FIAU-TP also 100-fold) excess over dTTP; for chain elongation with analog substituted for dTTP: analog 1 μM, no dTTP; for effect on chain elongation in the presence of native dTTP: dTTP 1 μM, analog at 0.01, 0.1 or 1 μM, 37°C, 10 min
In short: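 A 23-mer DNA primer was 5′-end labelled with γ-³²P ATP and annealed to a 50-mer template. Extension required reading through nine consecutive template adenosines. Reactions used 10 units exonuclease-deficient human Pol-γ, with test analogue (0.01–1 μM) alone or with dTTP, plus native dATP/dCTP/dGTP, for 10 min at 37°C. Samples were stopped with loading dye, heated 100°C 5 min, run on 12% urea PAGE and phosphorimaged.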

| SMILES | chain elongation with analog in excess over dTTP | chain elongation with analog substituted for dTTP | effect on chain elongation in the presence of native dTTP |
| --- | --- | --- | --- |
| O=c1ccn([C@@H]2O[C@H](COP(=O)(O)OP(=O)(O)OP(=O)(O)O)[C@@H](O)[C@H]2F)c(=O)[nH]1 [2′-F-UTP] | the presence of dTTP reduced the elongation defect | weak smear of elongated species with very little full-length product | essentially no impact on chain elongation |
| O=c1[nH]c(=O)n([C@@H]2O[C@H](COP(=O)(O)OP(=O)(O)OP(=O)(O)O)[C@@H](O)[C@@H]2F)cc1I [FIAU-TP, fialuridine triphosphate, reference compound] | continued to strongly impair elongation | restricted elongation products to 31 nucleotides in length | caused a reduction in full-length product and an increase in shorter products at the highest concentration |
